# Measured values from ChEMBL document CHEMBL4011589, “Discovery of novel furanone derivatives as potent Cdc7 kinase inhibitors” (Eur J Med Chem, 2017).
# pIC50: −log10 of the molar value.
# What was measured:
# [1] = molecular target: CDC7/DBF4 (Cell division cycle 7-related protein kinase/Activator of S phase kinase) (Homo sapiens, UniProt O00311); assay: Inhibition of recombinant human Cdc7 (1 to 574 residues)/human N-terminal GST-tagged ASK (1 to 674 residues) expressed in baculovirus expression system using FITC-labeled MCM2 peptide as substrate measured after 5 hrs in presence of 5 uM ATP
# Outline: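 Cdc7 enzymatic assay with 5 µM ATP. IC50 values are the mean of duplicate measurements.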
# Mus musculus = organism: Mus musculus; assay: Stability in mouse liver microsomes assessed as compound remaining at 1 uM in presence of NADPH after 30 mins by LC-MS/MS analysis
# [2] = molecular target: CDC7/DBF4 (Cell division cycle 7-related protein kinase/Activator of S phase kinase) (Homo sapiens) (UniProt Q9UBU7+O00311); assay: Ratio of IC50 for recombinant human Cdc7 (1 to 574 residues)/human N-terminal GST-tagged ASK (1 to 674 residues) expressed in baculovirus expression system in presence of […] to IC50 for recombinant human Cdc7 (1 to 574 residues)/human N-terminal GST-tagged ASK (1 to 674 residues) expressed in baculovirus expression system in presence of 5 uM ATP
# [3] = Stability of the compound under basic condition; format: physicochemical
# [4] = Stability of the compound in 50% KOH; format: physicochemical
# [5] = Stability in human liver microsomes assessed as compound remaining at 1 uM in presence of NADPH after 30 mins by LC-MS/MS analysis; format: ADME, microsome; settings: read-out: Stability
# Outline: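 Human liver microsomes are incubated with compound for 30 min. The read-out is the percentage of parent compound remaining.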
SMILES,pIC50 [1],further results
NC(=O)C1=C(Nc2ccccc2)O/C(=C\c2c[nH]c3ncccc23)C1=O,< 5.00,
O=C(O)C1=C(Nc2ccccc2)O/C(=C\c2c[nH]c3ncccc23)C1=O,8.00,
CCOC(=O)C1=C(Nc2ccc(OC)cc2)O/C(=C\c2c[nH]c3ncccc23)C1=O,8.31,"remaining at 0.5 h, 1 µM [5]: 33%"
CCOC(=O)C1=C(Nc2ccccc2)O/C(=C\c2ccc(O)c(C)c2)C1=O,5.92,
CCNC(=O)C1=C(Nc2ccccc2)O/C(=C\c2c[nH]c3ncccc23)C1=O,5.80,

# The next lines start with results.
pIC50 [1],SMILES,further results
< 5.00,CCOC(=O)C1=C(Nc2ccccc2)S/C(=C\c2c[nH]c3ncccc23)C1=O,
8.42 to 8.48,CCOC(=O)C1=C(Nc2ccccc2)O/C(=C\c2c[nH]c3ncccc23)C1=O,"remaining at 0.5 h, 1 µM (Mus musculus): 7.9%; Ratio IC50 [2]: 21; Stability [3]: Stable; Stability [4]: Unstable; remaining at 0.5 h, 1 µM [5]: 23%"
5.49,CCOC(=O)C1=C(Nc2ccccc2)O/C(=C\c2ccc3c(c2)OCO3)C1=O,
7.36,CCOC(=O)C1=C(Nc2ccccc2)O/C(=C\c2c[nH]c3ncc(Cl)cc23)C1=O,
6.05,O=C1C(C(=O)N2CCCCC2)=C(Nc2ccccc2)O/C1=C\c1c[nH]c2ncccc12,
8.37,CCOC(=O)C1=C(Nc2ccc(F)cc2)O/C(=C\c2c[nH]c3ncccc23)C1=O,"remaining at 0.5 h, 1 µM [5]: 52%"
